NR2E3 ag-1: activates human NR2E3 receptor | CHO-S Gal4-NCOR/VP16-NR2E3 two-hybrid, luciferase | inhibition of corepressor binding, % at 3.98 µM | 360,000 tested, 0.35% active;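 active = inhibition above the mean of all tested compounds plus 3 SD, cut at about 70% in these data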;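 also: 0% = DMSO with NR2E3 transfected cells and 100% = cells lacking NR2E3 construct; higher means lower luciferase signal from less NR2E3 corepressor binding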
Target sequence (Q9Y5X4 whole entry, looked up, the tested form may be a part): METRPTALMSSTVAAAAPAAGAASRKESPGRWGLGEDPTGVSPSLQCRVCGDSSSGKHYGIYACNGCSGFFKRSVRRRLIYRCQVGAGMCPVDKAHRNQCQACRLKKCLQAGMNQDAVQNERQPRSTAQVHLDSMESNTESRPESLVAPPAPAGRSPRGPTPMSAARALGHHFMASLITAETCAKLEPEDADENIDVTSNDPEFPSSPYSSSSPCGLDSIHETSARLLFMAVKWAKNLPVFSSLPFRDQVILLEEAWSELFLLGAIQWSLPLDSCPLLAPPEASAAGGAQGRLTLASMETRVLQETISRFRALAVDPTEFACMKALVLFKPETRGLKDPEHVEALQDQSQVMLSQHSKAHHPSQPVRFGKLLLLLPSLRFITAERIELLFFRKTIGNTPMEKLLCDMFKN
Jurkat NFkB inh: lowers PMA/ionomycin-induced NF-kB signal in Jurkat cells; inhibition, % at 4 µM; PMA/ionomycin-induced NF-kB luciferase reporter, luminescence; 330,000 tested, 0.53% active; in the data active = inhibition above about 50%
697 NFkB inh: inhibitors of the PMA/ionomycin-induced NF-kB reporter in 697 B cells; 697 B-cell NF-kB luciferase reporter, 16 h; 330,000 tested, 0.33% active; inhibition, % at 4 µM; in the data active = inhibition above about 35%
NR2E3 ag-2: agonists of human nuclear receptor NR2E3. GST-NR2E3/biotin-RetCOR TR-FRET, 1536-well. Q9Y5X4. inhibition of corepressor binding, % at 4.78 µM. AID 2300. 320,000 tested, 0.12% active;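 active = percent inhibition above the cutoff of mean plus 3 SD of all tested compounds, set per screening campaign, cut at about 20% in these data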;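 also: 0% = DMSO wells and 100% = biotin wells as full block of FRET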
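system = GST-tagged NR2E3 plus biotinylated RetCOR corepressor | input = 1.35 nM GST-NR2E3 | also added = 7 nM biotin-RetCOR | schedule = 5 h incubation at 4 °C | measured by = TR-FRET with europium anti-GST and streptavidin-D2, 340 nm excitation | read-out = percent loss of FRET ratio relative to control wells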
miR122 inh: inhibitors of miR-122 in Huh7 cells | AID 602342 | 340,000 tested, 0.3% active | Huh7 miR-122 Renilla luciferase sensor, 48 h; neutral wells = 0, positive control = 100 | activation (reporter increase), % at 12.5 µM;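 active = mean replicate activation score at least 90 and every replicate individually at or above 90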;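 also: higher luciferase means less miR-122 activity so hits act as miR-122 inhibitors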
FGF22 binding: FGF22 (human) thermal shift binding; Q9HCT0; recombinant FGF22 thermal shift, SYPRO orange fluorescence; percent of sucrose octasulfate shift, DMSO zero; activity (Tm shift, normalised), % at 9.99 µM; 340,000 tested, 1.5% active; AID 651658;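 active = mean Tm shift, scaled 0 neutral to 100 positive control, at about 1.3% or above, every replicate too, limit read from the data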
Target sequence (Q9HCT0 whole entry, looked up): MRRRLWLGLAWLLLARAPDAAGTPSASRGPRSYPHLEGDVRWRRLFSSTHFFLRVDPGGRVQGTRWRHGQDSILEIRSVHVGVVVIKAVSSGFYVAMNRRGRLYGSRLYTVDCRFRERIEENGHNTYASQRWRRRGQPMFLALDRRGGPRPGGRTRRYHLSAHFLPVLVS
Numbers without * were called inactive; x = no result shown; [ ] = another dose, or the depositor's remark. This is a sample that favours compounds with a hit; in the whole collection about 2.2% have one here.

SMILES	NR2E3 ag-1	Jurkat NFkB inh	697 NFkB inh	NR2E3 ag-2	miR122 inh	FGF22 binding
CCCn1c(/C=N/Nc2nc3ccccc3[nH]2)nc2ccccc21	-73.9	x	x	x	x	0.3
Cc1ccc(S(=O)(=O)Nc2ccc3c(c2)C(=O)N([C@H](C)CO)C[C@@H](C)[C@@H](CN(C)S(=O)(=O)c2ccc(Cl)cc2)O3)cc1	x	x	x	x	x	-0.2
Fc1ccc(NC(=S)NCCN2CCOCC2)cc1	-12.5	-17.3	12.0	0.9	x	0.5
O=C(CCN1C(=O)C2C3C=CC(C3)C2C1=O)N1CCCCC1 (configuration not stated)	4.0	4.8	6.6	-1.9	x	43.2*
O=C(COC(=O)c1ccc2c(c1)OCO2)Nc1ncc(Cl)cc1Cl	-24.2	-13.8	5.7	-4.4	x	0.2
COc1ccc(C(=O)N/C(=C\c2cccc([N+](=O)[O-])c2)C(=O)Nc2cccc(C(=O)O)c2)cc1	-19.6	-20.4	9.3	1.6	x	42.9*
CN(C)c1cccc(C(=O)N/C=C/n2cnc3cc(C(F)(F)F)ccc32)c1	4.3	4.8	8.8	0.6	-13.2	43.1*
Cc1[nH]c(=O)c(C(=O)/C=C/c2ccccc2F)c2c1CCCC2	53.4	7.8	0.6	-2.1	182.5*	0.0
COc1ccc(N=C2C(=Nc3ccc(OC)cc3)N(c3ccc(OC)cc3)C(=S)N2C(=O)c2ccc(OC)cc2)cc1	-58.8	-7.9	11.6	-2.2	-7.6	x
CN(c1cccc(Cl)c1)S(=O)(=O)c1cccc(C(=O)Nc2nc3ccccc3[nH]2)c1	-27.0	8.6	-29.8	2.7	x	0.3
C#CCn1c(-c2cccs2)nc2ccccc21	-10.0	-1.3	-7.3	0.2	5.4	43.1*
O=C(c1cc2c(=O)n3ccccc3nc2s1)N1CCN(Cc2ccc3c(c2)OCO3)CC1	-4.8	-4.4	10.0	-4.5	x	43.0*
Cc1cc(C(=O)Nc2cccc3c2O[C@@H](CN(C)CC2CCCCC2)[C@@H](C)CN([C@@H](C)CO)C3=O)n(C)n1	x	x	x	x	94.4*[16.7 µM]	0.1
CO[C@@H]1CN(C)C(=O)c2ccc(NC(C)=O)cc2OC[C@@H](C)N(Cc2nccs2)C[C@H]1C	x	x	x	x	-10.5[16.7 µM]	-0.1
Cn1nc(C(F)(F)F)c(/C=N/OC(=O)c2ccccc2)c1Sc1ccc(Cl)cc1	-5.0	0.3	2.0	1.1	-6.9	x
CC(=O)c1ccc(N(C(=O)c2ccco2)C(C(=O)NC2CCCC2)c2ccc(N3CCOCC3)cc2)cc1 (configuration not stated)	-19.9	7.7	-8.0	-0.5	-3.9	43.7*
O=C(c1ccco1)N1N=C(c2cccs2)CC1c1ccco1 (configuration not stated)	2.6	-19.9	-11.2	-1.7	9.0	-0.2
O=S(=O)(c1cccc2cccnc12)N1CCN(c2ccccn2)CC1	-21.5	6.8	19.2	-3.8	4.6	42.9*
COc1cc(OC)cc(-c2nc3ccccc3c(=O)n2OC(=O)c2ccc(Br)cc2)c1	-13.1	1.5	1.2	2.2	x	1.7*
Cc1ccc(OCC(=O)NCc2ccc3c(c2)OCO3)c([N+](=O)[O-])n1	14.3	8.1	7.0	-0.1	-6.7	0.3
CC(=O)N1c2c(cc(Br)cc2S(=O)(=O)NCc2ccccc2)CC1C (configuration not stated)	-1.7	-10.0	-2.9	1.0	124.6*	0.0
CC1(C)Cc2nc3sc4c(=O)n(CC(N)=O)cnc4c3cc2CO1	-47.9	-42.3	-44.1	-1.0	0.3	x
COc1ccc(C(=O)CSc2nnc(-c3ccc(C)cc3)o2)cc1	-17.5	-3.4	15.1	1.1	2.3	x
O=C(COC(=O)c1ccc(Cl)nc1)c1ccc2c(c1)OCCO2	-13.0	-26.2	-27.0	1.0	x	43.4*
Cc1noc(C)c1NC(=O)Nc1ccc2c(c1)CC(=O)N([C@@H](C)CO)C[C@H](C)[C@H](CN(C)C(=O)Nc1ccc3c(c1)OCO3)O2	x	x	x	x	11.9[16.7 µM]	-0.2
SMILES	NR2E3 ag-1	Jurkat NFkB inh	697 NFkB inh	NR2E3 ag-2	miR122 inh	FGF22 binding
Cc1nc(NC(=O)C2CC2)sc1C(=O)Nc1ccccc1	2.7	0.6	0.3	-1.0	-8.5	0.0
CCc1nc2sccc2c(=O)[nH]1	-0.5	-21.5	6.1	2.0	2.0	43.6*
O=C(C[C@H]1CC[C@@H](NC(=O)c2ccncc2)[C@@H](CO)O1)NCC1CCCCC1	x	x	x	x	6.4[16.7 µM]	0.1
C[C@@H]1CN([C@H](C)CO)C(=O)Cc2cc(NC(=O)Cc3cn(C)c4ccccc34)ccc2O[C@@H]1CN(C)S(=O)(=O)c1ccc(F)cc1	x	x	x	x	-8.2[16.7 µM]	-0.1
COc1ccc(NC(=S)N/C(=N/S(=O)(=O)c2ccc(C)cc2)c2ccccc2)cc1	-36.7	-29.2	-65.1	0.5	7.4	43.2*
C[C@@H]1CN([C@H](C)CO)C(=O)c2cccc(NC(=O)Nc3ccccc3)c2O[C@H]1CN(C)Cc1ccc(C(F)(F)F)cc1	x	x	x	x	106.8*[16.7 µM]	0.3
CC(=O)N1CCc2cc(S(=O)(=O)NCCC3=CCCCC3)ccc21	81.4*	25.0	-23.4	-2.0	67.0	x
COc1cc(C(=O)N=c2sc3ccccc3n2C)cc(OC)c1OC	-61.0	-15.4	-37.8	2.5	x	0.2
CN(Cc1ccc2nonc2c1)Cc1nc(CC2CC2)no1	-16.4	5.0	17.6	0.2	1.4	42.9*
C[C@H]1CN([C@@H](C)CO)C(=O)Cc2cc(NC(=O)NC3CCCCC3)ccc2O[C@H]1CN(C)C(=O)Nc1ccc(F)cc1	x	x	x	x	-3.2[16.7 µM]	-0.2
CCCCNc1ccc(C(F)(F)F)cc1S(=O)(=O)NCCc1ccc(F)cc1	-10.9	x	-1.5	x	-20.5	20.5*
CC(NS(=O)(=O)OCC(Cl)(Cl)Cl)c1ccc(Br)cc1 (configuration not stated)	2.3	8.0	19.6	-2.3	x	43.3*
Cc1cc(/C=C2/SC(=S)N(c3ccc([N+](=O)[O-])cc3)C2=O)c(C)n1-c1cccnc1	2.0	45.4	22.2	4.9	x	43.4*
CC1(C)N([O-])C(c2cccs2)=C[N+]1=O	-6.9	4.2	18.4	-4.7	103.0*	x
O=C(NCc1ccccc1)c1nc(-c2cccs2)no1	-40.0	-23.1	-16.8	1.2	x	44.0*
O=C(/C=C/c1ccc(O)cc1)c1ccccc1	-51.9	-34.8	-38.8	1.5	8.1	1.3*
CO[C@@H]1CN(C)C(=O)c2ccc(NC(=O)NC(C)C)cc2OC[C@H](C)N(Cc2cncnc2)C[C@@H]1C	x	x	x	x	14.5[16.7 µM]	x
C[C@@H]1CN([C@@H](C)CO)C(=O)c2cc(NC(=O)NC3CCCCC3)ccc2O[C@@H](C)CCCCO[C@H]1CN(C)Cc1ccc(C(=O)O)cc1	x	x	x	x	13.2[16.7 µM]	0.0
O=C(Nc1cccc(Br)c1)c1cc2ccccc2o1	-111.4	-110.1	-72.2	-0.9	x	0.1
